Converted amounts (≈) assume the structure as drawn.
Key:
[1] = target: E3 ubiquitin-protein ligase TRIM33 (Homo sapiens, UniProt Q9UPN9); assay: Inhibition of human TRIM33 expressed in Escherichia coli BL21 after 1 hr by BROMOscan assay
[2] = target: Bromodomain adjacent to zinc finger domain protein 2A (Homo sapiens, UniProt Q9UIF9); assay: Inhibition of human BAZ2A expressed in Escherichia coli BL21 after 1 hr by BROMOscan assay
[3] = target: Histone acetyltransferase KAT2B (Homo sapiens, UniProt Q92831); assay: Inhibition of human PCAF expressed in Escherichia coli BL21 after 1 hr by BROMOscan assay
hERG (KCNH2) = hERG (KCNH2) (Homo sapiens, UniProt Q12809); assay: Inhibition of human ERG at 30 uM
[4] = target: T1, Bromodomain-containing protein 9 (Homo sapiens, UniProt Q9H8M2); assay: Binding affinity to human BRD9 by isothermal titration calorimetry
T1 sequence (Q9H8M2 whole entry): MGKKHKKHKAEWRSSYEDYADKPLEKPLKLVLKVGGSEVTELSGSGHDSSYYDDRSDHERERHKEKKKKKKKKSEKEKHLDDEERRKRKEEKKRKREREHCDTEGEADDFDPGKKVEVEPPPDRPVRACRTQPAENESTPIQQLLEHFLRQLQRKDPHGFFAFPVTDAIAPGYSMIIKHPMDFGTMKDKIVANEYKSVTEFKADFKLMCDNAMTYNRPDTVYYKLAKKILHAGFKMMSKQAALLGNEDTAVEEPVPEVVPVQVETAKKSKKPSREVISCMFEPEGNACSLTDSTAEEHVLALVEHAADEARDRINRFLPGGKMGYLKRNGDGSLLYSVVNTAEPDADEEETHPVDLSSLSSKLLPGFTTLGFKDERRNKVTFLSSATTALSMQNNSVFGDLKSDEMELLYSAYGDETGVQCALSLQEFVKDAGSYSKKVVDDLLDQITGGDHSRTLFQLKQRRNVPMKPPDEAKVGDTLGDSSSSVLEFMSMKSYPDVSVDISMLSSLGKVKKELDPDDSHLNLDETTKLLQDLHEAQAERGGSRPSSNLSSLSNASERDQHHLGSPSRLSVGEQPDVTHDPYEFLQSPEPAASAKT

[5] = Growth inhibition of human SW403 cells after 72 hrs; type: functional; settings: SW-403, 72 h
HuP-T4 = assay: Growth inhibition of human HUPT4 cells after 72 hrs; type: functional; settings: HuP-T4, 72 h
[6] = Oral bioavailability in CD-1 mouse at 3 mg/kg; type: ADME, organism-based; settings: in vivo
In short: (§1)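 Female CD-1 mice (n = 3), single dosing: intravenous 1.0 mg/kg, or oral 3.0 mg/kg given as a suspension. Blood levels were followed over time to derive clearance, volume of distribution, elimination half-life, Cmax, Tmax, AUC0−∞, oral bioavailability and fraction absorbed.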

[7] = Growth inhibition of human MOLP8 cells after 72 hrs; type: functional; settings: MOLP-8, 72 h
SW-620 = assay: Growth inhibition of human SW620 cells after 72 hrs; type: functional; settings: SW-620, 72 h
[8] = target: T2, Bromodomain and PHD finger-containing protein 3 (Homo sapiens, UniProt Q9ULD4); assay: Inhibition of human His tagged BRPF3 incubated for 30 mins followed by addition of biotinylated peptide and further incubation for 30 mins measured by AlphaScreen assay
T2 sequence (Q9ULD4 whole entry): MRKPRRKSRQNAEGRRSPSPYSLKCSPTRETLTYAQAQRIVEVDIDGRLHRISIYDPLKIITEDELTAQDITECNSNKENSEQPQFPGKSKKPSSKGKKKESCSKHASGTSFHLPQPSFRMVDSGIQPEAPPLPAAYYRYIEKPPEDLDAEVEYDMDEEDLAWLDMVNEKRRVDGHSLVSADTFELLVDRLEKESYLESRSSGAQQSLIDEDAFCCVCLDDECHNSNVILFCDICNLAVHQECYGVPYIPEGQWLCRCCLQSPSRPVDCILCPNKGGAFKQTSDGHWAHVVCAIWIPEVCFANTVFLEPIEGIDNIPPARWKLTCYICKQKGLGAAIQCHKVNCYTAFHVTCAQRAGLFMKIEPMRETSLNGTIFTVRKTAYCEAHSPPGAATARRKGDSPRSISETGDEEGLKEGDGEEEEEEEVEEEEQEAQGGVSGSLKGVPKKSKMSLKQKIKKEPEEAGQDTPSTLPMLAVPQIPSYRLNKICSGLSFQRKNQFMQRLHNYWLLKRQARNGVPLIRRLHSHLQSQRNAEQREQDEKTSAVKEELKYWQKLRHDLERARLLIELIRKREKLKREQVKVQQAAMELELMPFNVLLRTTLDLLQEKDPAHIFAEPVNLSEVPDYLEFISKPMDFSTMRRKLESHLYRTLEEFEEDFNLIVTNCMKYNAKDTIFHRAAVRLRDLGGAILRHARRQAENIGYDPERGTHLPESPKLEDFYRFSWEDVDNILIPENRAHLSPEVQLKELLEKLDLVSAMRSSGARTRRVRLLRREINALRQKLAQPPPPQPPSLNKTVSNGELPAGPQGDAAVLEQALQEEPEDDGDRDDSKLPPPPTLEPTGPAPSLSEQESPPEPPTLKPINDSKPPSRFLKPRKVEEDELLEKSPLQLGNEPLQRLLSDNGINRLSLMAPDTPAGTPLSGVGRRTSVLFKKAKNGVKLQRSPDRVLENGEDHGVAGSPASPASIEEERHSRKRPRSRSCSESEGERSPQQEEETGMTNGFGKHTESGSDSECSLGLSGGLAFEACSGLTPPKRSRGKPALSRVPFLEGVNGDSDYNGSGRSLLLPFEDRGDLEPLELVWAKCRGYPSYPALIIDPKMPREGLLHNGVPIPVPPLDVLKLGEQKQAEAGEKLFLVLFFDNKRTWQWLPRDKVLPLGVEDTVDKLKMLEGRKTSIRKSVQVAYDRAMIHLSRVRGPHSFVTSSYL
In short: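 AlphaScreen biochemical readout of bromodomain inhibition, giving an IC50. Compound series were made by serial dilution of a 100 mM DMSO stock. […] Differences under 2-fold are treated as not significant.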

KG-1 = assay: Growth inhibition of human KG1 cells after 72 hrs; type: functional; settings: KG-1, 72 h
[9] = Aqueous solubility of compound; type: physicochemical; settings: buffer
[10] = Elimination half life in CD-1 mouse plasma at 1 mg/kg, iv administered as bolus; type: ADME, organism-based; settings: read-out: beta t1/2 (converted); in short: as §1
[11] = Apparent permeability across apical side to basolateral side in human Caco2 cells at 10 uM after 2 hrs by LC-MS/MS analysis; type: ADME, cell-based; settings: Caco-2
HepG2 = assay: Growth inhibition of human HepG2 cells after 72 hrs; type: functional; settings: HepG2, 72 h
[12] = Tmax in CD-1 mouse blood at 3 mg/kg, po; type: ADME, organism-based; settings: whole blood; in short: as §1
[13] = Fraction absorbed in CD-1 mouse at 3 mg/kg, po; type: ADME, organism-based; settings: in vivo, read-out: Fabs; in short: as §1
[14] = Volume of distribution in CD-1 mouse blood at 1 mg/kg, iv administered as bolus; type: ADME, organism-based; settings: whole blood; in short: as §1

Bromodomain adjacent to zinc finger domain protein 2A, sequence (Q9UIF9 whole entry, the tested form may be a part): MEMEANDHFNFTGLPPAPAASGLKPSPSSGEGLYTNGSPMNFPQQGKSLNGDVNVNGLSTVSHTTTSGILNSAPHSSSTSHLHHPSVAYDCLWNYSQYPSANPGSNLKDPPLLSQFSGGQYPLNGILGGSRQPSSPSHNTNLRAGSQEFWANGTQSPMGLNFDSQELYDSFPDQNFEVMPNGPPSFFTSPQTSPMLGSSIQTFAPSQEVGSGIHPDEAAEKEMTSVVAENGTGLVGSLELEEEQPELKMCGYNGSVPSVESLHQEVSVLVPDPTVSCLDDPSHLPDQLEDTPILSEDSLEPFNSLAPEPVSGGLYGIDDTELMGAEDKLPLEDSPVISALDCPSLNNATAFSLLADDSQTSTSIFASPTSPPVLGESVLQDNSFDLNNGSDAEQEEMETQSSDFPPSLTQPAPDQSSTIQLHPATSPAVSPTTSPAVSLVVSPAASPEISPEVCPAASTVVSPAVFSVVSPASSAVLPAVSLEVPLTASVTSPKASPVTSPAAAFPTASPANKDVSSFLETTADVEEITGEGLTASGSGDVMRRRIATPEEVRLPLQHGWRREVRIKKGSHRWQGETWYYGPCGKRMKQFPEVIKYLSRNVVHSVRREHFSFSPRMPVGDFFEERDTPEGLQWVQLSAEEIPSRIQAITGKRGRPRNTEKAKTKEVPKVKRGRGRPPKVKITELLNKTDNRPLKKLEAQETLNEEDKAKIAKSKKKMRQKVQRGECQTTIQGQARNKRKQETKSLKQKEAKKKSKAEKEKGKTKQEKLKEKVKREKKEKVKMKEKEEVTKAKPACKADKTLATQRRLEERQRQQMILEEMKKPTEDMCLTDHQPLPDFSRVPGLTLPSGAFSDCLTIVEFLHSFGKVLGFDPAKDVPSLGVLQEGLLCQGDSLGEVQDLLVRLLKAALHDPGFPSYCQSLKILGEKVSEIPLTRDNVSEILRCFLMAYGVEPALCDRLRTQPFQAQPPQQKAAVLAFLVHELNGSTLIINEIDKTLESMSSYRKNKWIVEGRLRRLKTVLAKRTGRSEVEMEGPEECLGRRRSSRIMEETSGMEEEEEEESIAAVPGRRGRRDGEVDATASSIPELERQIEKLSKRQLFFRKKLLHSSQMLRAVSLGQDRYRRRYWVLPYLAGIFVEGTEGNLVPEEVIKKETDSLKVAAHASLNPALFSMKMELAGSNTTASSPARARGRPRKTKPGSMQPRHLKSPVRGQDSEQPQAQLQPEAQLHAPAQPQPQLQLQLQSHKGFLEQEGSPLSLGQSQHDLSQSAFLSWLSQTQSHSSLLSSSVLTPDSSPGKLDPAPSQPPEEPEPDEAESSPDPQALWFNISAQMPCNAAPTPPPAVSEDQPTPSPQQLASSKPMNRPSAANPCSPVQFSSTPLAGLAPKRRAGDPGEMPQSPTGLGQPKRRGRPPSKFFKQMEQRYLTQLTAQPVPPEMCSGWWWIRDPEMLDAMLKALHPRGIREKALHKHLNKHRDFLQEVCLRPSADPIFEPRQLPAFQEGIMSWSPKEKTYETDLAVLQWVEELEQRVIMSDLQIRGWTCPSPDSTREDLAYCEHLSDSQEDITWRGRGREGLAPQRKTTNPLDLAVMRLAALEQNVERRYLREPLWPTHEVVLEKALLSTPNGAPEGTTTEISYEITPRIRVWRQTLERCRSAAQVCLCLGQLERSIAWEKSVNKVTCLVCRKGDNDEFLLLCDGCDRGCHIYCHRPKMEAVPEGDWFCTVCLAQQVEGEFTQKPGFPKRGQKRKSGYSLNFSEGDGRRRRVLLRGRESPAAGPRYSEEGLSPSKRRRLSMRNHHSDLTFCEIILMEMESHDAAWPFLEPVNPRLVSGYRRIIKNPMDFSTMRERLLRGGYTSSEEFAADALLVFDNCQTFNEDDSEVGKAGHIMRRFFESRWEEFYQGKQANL
hERG (KCNH2), sequence (Q12809 whole entry): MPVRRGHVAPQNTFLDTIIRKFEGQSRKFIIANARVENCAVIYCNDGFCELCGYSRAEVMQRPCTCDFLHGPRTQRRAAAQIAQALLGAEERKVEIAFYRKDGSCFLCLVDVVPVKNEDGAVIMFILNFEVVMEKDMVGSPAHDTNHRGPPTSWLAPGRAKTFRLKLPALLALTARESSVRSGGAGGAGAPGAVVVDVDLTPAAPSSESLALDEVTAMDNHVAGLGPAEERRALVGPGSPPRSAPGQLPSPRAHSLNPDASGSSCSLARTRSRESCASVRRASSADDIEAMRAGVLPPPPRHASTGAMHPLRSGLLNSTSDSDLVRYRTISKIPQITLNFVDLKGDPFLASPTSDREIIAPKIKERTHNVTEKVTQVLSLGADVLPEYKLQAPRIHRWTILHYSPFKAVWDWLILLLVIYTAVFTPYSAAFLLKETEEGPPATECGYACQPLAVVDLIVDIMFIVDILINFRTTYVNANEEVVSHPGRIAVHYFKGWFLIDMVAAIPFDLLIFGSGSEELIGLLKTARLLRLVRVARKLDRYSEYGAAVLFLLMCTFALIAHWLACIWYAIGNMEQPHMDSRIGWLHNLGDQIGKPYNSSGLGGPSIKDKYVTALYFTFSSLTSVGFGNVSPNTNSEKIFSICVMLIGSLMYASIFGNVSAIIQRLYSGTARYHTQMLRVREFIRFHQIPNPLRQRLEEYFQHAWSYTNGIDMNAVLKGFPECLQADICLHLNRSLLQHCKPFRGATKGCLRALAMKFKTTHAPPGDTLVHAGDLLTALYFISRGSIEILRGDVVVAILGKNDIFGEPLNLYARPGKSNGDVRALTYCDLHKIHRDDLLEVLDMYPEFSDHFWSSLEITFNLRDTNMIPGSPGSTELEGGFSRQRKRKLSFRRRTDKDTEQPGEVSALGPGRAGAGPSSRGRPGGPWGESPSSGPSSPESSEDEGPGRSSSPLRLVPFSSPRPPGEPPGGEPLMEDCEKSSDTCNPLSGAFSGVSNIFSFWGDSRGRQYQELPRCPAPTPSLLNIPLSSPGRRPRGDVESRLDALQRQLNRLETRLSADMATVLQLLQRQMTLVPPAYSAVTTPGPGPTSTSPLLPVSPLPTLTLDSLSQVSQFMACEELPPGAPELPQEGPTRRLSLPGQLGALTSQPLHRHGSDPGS
Histone acetyltransferase KAT2B, sequence (Q92831 whole entry): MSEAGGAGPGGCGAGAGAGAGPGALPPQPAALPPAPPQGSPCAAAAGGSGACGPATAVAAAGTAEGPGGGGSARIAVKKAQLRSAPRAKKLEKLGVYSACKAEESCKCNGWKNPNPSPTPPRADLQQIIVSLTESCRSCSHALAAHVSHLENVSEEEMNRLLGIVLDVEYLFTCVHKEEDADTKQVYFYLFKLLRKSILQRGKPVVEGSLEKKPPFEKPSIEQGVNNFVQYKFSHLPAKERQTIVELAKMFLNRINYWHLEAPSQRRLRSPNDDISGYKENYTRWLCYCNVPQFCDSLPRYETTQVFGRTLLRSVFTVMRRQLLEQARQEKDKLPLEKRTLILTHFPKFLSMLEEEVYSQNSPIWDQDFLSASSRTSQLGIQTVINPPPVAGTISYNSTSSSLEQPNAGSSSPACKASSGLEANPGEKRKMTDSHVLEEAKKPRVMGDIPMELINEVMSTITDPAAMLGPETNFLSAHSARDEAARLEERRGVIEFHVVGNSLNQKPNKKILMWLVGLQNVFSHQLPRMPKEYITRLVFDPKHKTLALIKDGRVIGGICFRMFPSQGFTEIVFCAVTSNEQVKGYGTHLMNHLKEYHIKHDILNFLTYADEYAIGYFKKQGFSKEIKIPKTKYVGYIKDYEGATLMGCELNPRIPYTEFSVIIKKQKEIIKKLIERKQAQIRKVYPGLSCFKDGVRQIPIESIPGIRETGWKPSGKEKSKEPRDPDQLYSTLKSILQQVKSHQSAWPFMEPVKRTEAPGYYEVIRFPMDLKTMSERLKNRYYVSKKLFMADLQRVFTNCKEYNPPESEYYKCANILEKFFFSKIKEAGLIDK
E3 ubiquitin-protein ligase TRIM33, sequence (Q9UPN9 whole entry, the tested form may be a part): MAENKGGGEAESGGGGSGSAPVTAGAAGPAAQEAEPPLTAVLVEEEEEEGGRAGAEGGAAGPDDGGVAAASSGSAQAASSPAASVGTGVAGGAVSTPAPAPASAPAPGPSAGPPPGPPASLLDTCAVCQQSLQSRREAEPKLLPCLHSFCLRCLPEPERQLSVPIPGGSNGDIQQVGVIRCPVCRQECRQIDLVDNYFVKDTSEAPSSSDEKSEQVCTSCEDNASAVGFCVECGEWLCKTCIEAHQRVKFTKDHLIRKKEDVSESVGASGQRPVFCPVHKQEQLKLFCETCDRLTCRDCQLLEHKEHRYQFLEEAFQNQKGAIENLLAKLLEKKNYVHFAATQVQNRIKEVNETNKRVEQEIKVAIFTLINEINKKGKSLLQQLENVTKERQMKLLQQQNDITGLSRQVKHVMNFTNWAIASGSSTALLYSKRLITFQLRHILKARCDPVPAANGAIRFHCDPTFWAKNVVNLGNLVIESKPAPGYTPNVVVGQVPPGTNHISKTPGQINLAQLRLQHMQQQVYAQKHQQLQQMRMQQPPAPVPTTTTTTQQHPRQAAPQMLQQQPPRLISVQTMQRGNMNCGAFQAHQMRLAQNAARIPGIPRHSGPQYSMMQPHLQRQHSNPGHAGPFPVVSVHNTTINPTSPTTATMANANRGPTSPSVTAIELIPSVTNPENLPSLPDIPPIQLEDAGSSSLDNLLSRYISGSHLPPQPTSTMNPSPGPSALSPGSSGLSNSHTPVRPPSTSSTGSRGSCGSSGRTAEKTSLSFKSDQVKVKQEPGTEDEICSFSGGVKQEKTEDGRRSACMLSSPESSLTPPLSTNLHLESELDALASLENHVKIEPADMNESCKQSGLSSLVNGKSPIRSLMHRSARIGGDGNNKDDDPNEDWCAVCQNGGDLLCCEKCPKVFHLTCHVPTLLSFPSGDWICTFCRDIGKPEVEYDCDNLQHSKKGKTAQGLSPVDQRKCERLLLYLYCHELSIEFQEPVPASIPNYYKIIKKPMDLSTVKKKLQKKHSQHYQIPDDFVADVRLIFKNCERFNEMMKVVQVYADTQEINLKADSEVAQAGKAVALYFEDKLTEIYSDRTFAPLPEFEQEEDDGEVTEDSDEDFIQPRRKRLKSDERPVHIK

IC50 [1] [µM]	IC50 [2] [µM]	IC50 [3] [µM]	Kd [4] [µM]	bioavailability [6] [%]	GI50 (SW-620) [µM]	IC50 [8] [µM]	solubility [9] [µM]	half-life [10] [h]	Papp A→B at 2 h, 10 µM [11] [×10⁻⁶ cm/s]	GI50 (HepG2) [µM]	Tmax [12] [h]	Fa [13] [%]	Vd [14] [L/kg]	Structure (SMILES)	inhibition at 30 µM (hERG (KCNH2)) [%]	GI50 [5] [µM]	GI50 (HuP-T4) [µM]	GI50 [7] [µM]	GI50 (KG-1) [µM]
> 100	> 100	> 100	–	–	–	–	–	–	–	–	–	–	–	CCc1cc2cc(NS(=O)(=O)c3ccc(C#N)cc3)ccc2n(CC)c1=O	–	–	–	–	–
–	–	–	1.13	49	1 to 10	2	100 (≈ 35.3 µg/mL)	2	10	1 to 10	1	51	0.7	Cc1cc2cc(NS(=O)(=O)c3ccc(C#N)cc3)ccc2n(C)c1=O	45.6	1 to 10	1 to 10	1 to 10	7

— ChEMBL document CHEMBL4052588, “Design of a Biased Potent Small Molecule Inhibitor of the Bromodomain and PHD Finger-Containing (BRPF) Proteins Suitable for Cellular and in Vivo Studies” (J Med Chem, 2017)
